Data on 28 compounds can be found in ChEMBL document CHEMBL1641602, “Quinolones as HCV NS5B polymerase inhibitors” (Bioorg Med Chem Lett, 2011).

Data set [1] can be described thus: Inhibition of Hepatitis C virus 1b BK NS5B Cdelta21 polymerase by scintillation proximity assay. More on the design: species or system Hepatitis C virus (isolate BK). In general terms: In a scintillation proximity assay essentially only radioactivity close to the scintillant gives light.
The nature of data set [2]: Cytotoxicity against human HuH7 cells. Format: cell-based, Huh-7.
Data set [3] has as its system Hepatitis C virus. Description: Antiviral activity against HCV 1b infected in human HuH7 cells assessed as total viral RNA level after 48 hrs by RT-qPCR analysis. The note with it: for EC50: huh-7; for pEC50: Hepatitis C virus, genotype 1b, Huh-7, 48 h, read-out: EC50. Format: functional, organism-based, Hepacivirus hominis, genotype 1b, Huh-7. In a few lines: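 Huh7/Clone A genotype 1b replicon cells, seeded at 40,000 per well in growth medium without G418, incubated overnight at 37 °C, 5% CO2. Compounds serially diluted in DMSO (final 0.5%), seven concentrations in triplicate, 48 h at 37 °C. Total RNA extracted and replicon RNA quantified by TaqMan RT-qPCR, normalized to untreated cells (100%).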
In general terms: Quantitative PCR measures a nucleic acid by following its amplification.

Data set [4] concerns RNA-directed RNA polymerase (Hepacivirus hominis), O39930 [M423F]. As to the kind of experiment: Inhibition of HCV 1b BK NS5B polymerase NNI-2 allosteric site M423F mutant by scintillation proximity assay relative to wild-type. The note with it: Hepatitis C virus (isolate BK). In a few lines: (§1)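 SPA polymerase assay at 22 °C: 50 nM genotype 1b BK NS5B (C-terminal 21-residue deletion), mutant and wild-type, preincubated with inhibitor in pH 7.5 Tris buffer with MgCl2, DTT, KCl, BSA and 5% DMSO. Started with [3H]UTP, 1 µM UTP, biotinylated oligo(rU12) and poly(rA); stopped at 120 min with streptavidin SPA beads, then CsCl, then counted. Fold-change in inhibition over wild-type.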
Sequence of RNA-directed RNA polymerase (Hepacivirus hominis), O39930 [M423F] (O39930 entry or part of it M423F): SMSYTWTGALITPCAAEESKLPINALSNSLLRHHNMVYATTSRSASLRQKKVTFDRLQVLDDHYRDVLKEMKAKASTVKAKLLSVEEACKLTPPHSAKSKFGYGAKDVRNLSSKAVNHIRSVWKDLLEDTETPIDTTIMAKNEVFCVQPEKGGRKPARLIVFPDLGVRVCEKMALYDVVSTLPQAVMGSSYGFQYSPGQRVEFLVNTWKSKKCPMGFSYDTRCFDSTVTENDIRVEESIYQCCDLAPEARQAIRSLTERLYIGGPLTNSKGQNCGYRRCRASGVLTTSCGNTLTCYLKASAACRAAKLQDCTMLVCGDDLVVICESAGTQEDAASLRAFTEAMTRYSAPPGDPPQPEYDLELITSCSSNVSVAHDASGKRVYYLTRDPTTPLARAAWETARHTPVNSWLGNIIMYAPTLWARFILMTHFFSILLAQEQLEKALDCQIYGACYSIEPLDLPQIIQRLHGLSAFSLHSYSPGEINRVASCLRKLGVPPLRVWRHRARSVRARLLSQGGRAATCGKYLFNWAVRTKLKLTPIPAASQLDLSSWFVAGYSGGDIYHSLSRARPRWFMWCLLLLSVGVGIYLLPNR

Data set [5] deals with RNA-directed RNA polymerase (Hepacivirus hominis), O39930 [P495L]. As to the kind of experiment: Inhibition of HCV 1b BK NS5B polymerase NNI-1 allosteric site P495L mutant by scintillation proximity assay relative to wild-type. Particulars: Hepatitis C virus (isolate BK); call rule not given here. In a few lines: as §1
Sequence of RNA-directed RNA polymerase (Hepacivirus hominis), O39930 [P495L] (O39930 entry or part of it P495L): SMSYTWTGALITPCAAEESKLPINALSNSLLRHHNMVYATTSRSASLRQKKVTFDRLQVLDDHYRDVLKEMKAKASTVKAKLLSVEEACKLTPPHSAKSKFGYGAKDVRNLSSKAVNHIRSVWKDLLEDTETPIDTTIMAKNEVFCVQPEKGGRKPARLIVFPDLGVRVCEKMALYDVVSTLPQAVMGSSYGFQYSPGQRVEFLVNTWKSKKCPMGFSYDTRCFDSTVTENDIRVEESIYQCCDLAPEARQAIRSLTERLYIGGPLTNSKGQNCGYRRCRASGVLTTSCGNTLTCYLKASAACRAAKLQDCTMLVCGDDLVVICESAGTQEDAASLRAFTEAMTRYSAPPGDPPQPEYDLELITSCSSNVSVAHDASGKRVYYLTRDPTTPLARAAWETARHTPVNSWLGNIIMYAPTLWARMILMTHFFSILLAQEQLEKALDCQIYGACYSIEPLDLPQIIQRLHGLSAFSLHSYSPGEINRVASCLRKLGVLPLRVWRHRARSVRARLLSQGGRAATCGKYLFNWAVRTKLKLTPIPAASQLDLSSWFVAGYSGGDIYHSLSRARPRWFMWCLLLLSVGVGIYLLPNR
The test system of data set [6] is Hepatitis C virus. Description: Antiviral activity against HCV 1a infected in human HuH7 cells assessed as total viral RNA level after 48 hrs by RT-qPCR analysis. Format: functional, organism-based, Hepacivirus hominis. Particulars: subtype 1a, Huh-7, 48 h.

By pIC50 is commonly meant the IC50 on a negative log10 scale, so that one unit is a factor of ten. Lower therefore signals a high IC50. A word on the GI50: it is the concentration giving 50% growth inhibition. For orientation: pEC50 means the EC50 on a negative log10 scale, so that one unit is a factor of ten.

The structures appear in SMILES notation. pEC50, pIC50: −log10 of the molar value.

With `COc1cc2c(=O)c(C(=O)c3ccc(C)cc3)cn(CCc3ccccc3)c2cc1OC`, in data set [1], the pIC50 is 3.96. Further, the 50% growth inhibitory concentration (GI50) entry in data set [2] (huh-7) was “Not Active”. For the same compound, in the data set with Hepatitis C virus [3], the EC50 entry was “Not Active”.

Turning to `CCOC(=O)c1cn(Cc2ccc(Cl)cc2)c2cc(OC)c(OC)cc2c1=O`, the negative-log IC50 (pIC50) in data set [1] was 4.80. The GI50 in data set [2] (HuH7 cells, read-out: GI50) is greater than 15 µM. Also, in the data set with Hepatitis C virus [3], the pEC50 is less than 4.82.

Consider `COc1cc2c(=O)c(C(=O)c3ccc(C)cc3)cn(Cc3ccc(N)cc3)c2cc1OC`, for which, in data set [1], the negative logarithm of the IC50 (pIC50) was 3.85. Besides, the GI50 result in data set [2] (huh-7) is recorded as “Not Active”. Moreover, the EC50 result in the data set on Hepatitis C virus [3] is “Not Active”.

`COc1cc2c(=O)c(C(=O)c3ccc(C)cc3)cn(Cc3ccc(C(C)(C)C)cc3)c2cc1OC` showed a pIC50 in data set [1] of 6.17. Besides, in data set [2] (HuH7 cells, read-out: GI50), the GI50 is greater than 25 µM. Further, the negative logarithm of the EC50 (pEC50) in the data set with Hepatitis C virus [3] is 5.02.

For the compound `O=C(NCc1ccc(Cl)cc1)c1cn(Cc2ccc(Cl)cc2)c2cc(N3CCOCC3)c(F)cc2c1=O`, in data set [1], the pIC50 was 4.80. For the same compound, in data set [2] (huh-7), the GI50 result is “Not Active”. The EC50 result in the data set with Hepatitis C virus [3] was “Not Active”.

As to `COc1cc2c(=O)c(C(=O)c3ccc(C)cc3)cn(CCCc3ccccc3)c2cc1OC`, the pIC50 in data set [1] was 5.66. Further, in data set [2] (huh-7), the 50% growth inhibitory concentration (GI50) result is on record as “Not Active”. Further, the EC50 result in the data set with Hepatitis C virus [3] is given as “Not Active”.

Regarding `O=C(OCc1ccc(Cl)cc1)c1cn(Cc2ccc(Cl)cc2)c2cc(N3CCOCC3)c(F)cc2c1=O`, in data set [1], the negative-log IC50 (pIC50) was 7.70. In addition, the concentration for 50% growth inhibition (GI50) in data set [2] (HuH7 cells, read-out: GI50) is greater than 12 µM. Also, in the data set with Hepatitis C virus [3], the pEC50 is 5.77.

As to `CN1CCN(c2cc3c(cc2F)c(=O)c(NC(=O)NCc2ccc(Cl)cc2)cn3Cc2ccc(Cl)cc2)CC1`, the negative logarithm of the IC50 (pIC50) in data set [1] is less than 3.82. Moreover, in data set [2] (huh-7), the 50% growth inhibitory concentration (GI50) result was “Not Active”. In the data set on Hepatitis C virus [3], the EC50 entry was “Not Active”.

`COc1cc2c(=O)c(C(=O)c3ccc(C)cc3)cn(Cc3ccc(Cl)c(Cl)c3)c2cc1OC` showed a pIC50 in data set [1] of 5.96. For the same compound, the GI50 entry in data set [2] (huh-7) was “Not Active”. Further, the EC50 result in the data set with Hepatitis C virus [3] was “Not Active”.

On to `COc1cc2c(=O)c(C(=O)c3ccc(C)cc3)cn(CC3CC3)c2cc1OC`, for which the pIC50 in data set [1] was 3.92. Also, the concentration for 50% growth inhibition (GI50) entry in data set [2] (huh-7) was “Not Active”. The EC50 entry with Hepatitis C virus [3] is recorded as “Not Active”.

Consider `COc1cc2c(=O)c(C(=O)c3ccc(C)cc3)cn(Cc3ccc(Cl)cc3)c2cc1OC`, for which the pIC50 in data set [1] was 5.96. Also, the 50% growth inhibitory concentration (GI50) in data set [2] (HuH7 cells, read-out: GI50) is 15.5 µM. Moreover, the negative-log EC50 (pEC50) in the data set with Hepatitis C virus [3] was 4.93.

`COc1cc2c(=O)c(C(=O)c3ccc(C)cc3)cn(Cc3ccccc3)c2cc1OC` had a negative logarithm of the IC50 (pIC50) in data set [1] of 3.77. Also, the concentration for 50% growth inhibition (GI50) entry in data set [2] (huh-7) is listed as “Not Active”. For the same compound, the EC50 result with Hepatitis C virus [3] is “Not Active”.

For `COc1cc2c(=O)c(C(=O)OCc3cccc(C)c3)cn(Cc3ccc(C(F)(F)F)cc3F)c2cc1OC`, the negative logarithm of the IC50 (pIC50) in data set [1] was 7.22. In data set [2] (HuH7 cells, read-out: GI50), the GI50 came out at 7.3 µM. Moreover, the pEC50 with Hepatitis C virus [3] was 5.92.

Consider `COc1cc2c(=O)c(C(=O)c3ccc(C)cc3)cn(Cc3ccc(C(C)C)cc3)c2cc1OC`, for which the negative-log IC50 (pIC50) in data set [1] was 5.94. In data set [2] (HuH7 cells, read-out: GI50), the concentration for 50% growth inhibition (GI50) stood at 15.5 µM. In addition, the fold change (FC) in data set [4] is greater than 200; in data set [5] it was 1. Moreover, the pEC50 in the data set with Hepatitis C virus [3] was 4.93.

Regarding `COc1cc2c(=O)c(C(=O)c3ccc(C)cc3)cn(Cc3ccc(S(N)(=O)=O)cc3)c2cc1OC`, the negative logarithm of the IC50 (pIC50) in data set [1] was 6.07. The GI50 in data set [2] (HuH7 cells, read-out: GI50) was greater than 25 µM. Besides, the pEC50 with Hepatitis C virus [3] is less than 4.30.

In data set [1], `COc1cc2c(=O)c(C(=O)OCc3ccc(C)cc3)cn(Cc3ccc(C(F)(F)F)cc3F)c2cc1OC` gave a negative-log IC50 (pIC50) of 8.10. Also, in data set [2] (HuH7 cells, read-out: GI50), the 50% growth inhibitory concentration (GI50) was determined as 20 µM. For the same compound, the pEC50 with Hepatitis C virus [3] was 6.64.

For `COc1cc2c(=O)c(COCc3ccc(Cl)cc3)cn(Cc3ccccc3)c2cc1OC`, the pIC50 in data set [1] was 4.00. In data set [2] (huh-7), the GI50 result is “Not Active”. In the data set on Hepatitis C virus [3], the EC50 result is reported as “Not Active”.

In data set [1], `CN1CCN(c2cc3c(cc2F)c(=O)c(NC(=O)Cc2ccc(Cl)cc2)cn3Cc2ccccc2)CC1` showed a pIC50 of 5.70. Besides, the GI50 result in data set [2] (huh-7) is listed as “Not Active”. Besides, in the data set on Hepatitis C virus [3], the EC50 result is on record as “Not Active”.

Turning to `CN(Cc1ccc(Cl)cc1)C(=O)c1cn(Cc2ccc(Cl)cc2)c2cc(N3CCOCC3)c(F)cc2c1=O`, the negative-log IC50 (pIC50) in data set [1] is 3.48. In data set [2] (huh-7), the GI50 entry was “Not Active”. Also, in the data set on Hepatitis C virus [3], the EC50 entry is “Not Active”.

Compound `CN1CCN(c2cc3c(cc2F)c(=O)c(NC(=O)Cc2ccccc2)cn3Cc2ccc(Cl)cc2)CC1` gave a pIC50 in data set [1] of 5.34. Moreover, in data set [2] (huh-7), the concentration for 50% growth inhibition (GI50) entry was “Not Active”. For the same compound, the EC50 entry in the data set on Hepatitis C virus [3] is reported as “Not Active”.

Regarding `COc1cc2c(=O)c(S(=O)(=O)CCc3ccc(Cl)cc3)cn(Cc3ccccc3)c2cc1OC`, the pIC50 in data set [1] is less than 3.82. Also, the 50% growth inhibitory concentration (GI50) result in data set [2] (huh-7) is “Not Active”. Besides, the EC50 result in the data set on Hepatitis C virus [3] was “Not Active”.

`COc1cc2c(=O)c(C(=O)OCc3ccc(Cl)cc3)cn(Cc3ccc(Cl)cc3)c2cc1OC`: the pIC50 in data set [1] is 7.70. In data set [2] (HuH7 cells, read-out: GI50), the GI50 was 28.3 µM. Also, in the data set with Hepatitis C virus [3], the negative-log EC50 (pEC50) was 5.92.

Take `COc1cc2c(=O)c(C(=O)c3ccc(C)cc3)cn(CC3CCCCC3)c2cc1OC`: the pIC50 in data set [1] is 5.05. Besides, in data set [2] (HuH7 cells, read-out: GI50), the GI50 was 22 µM. Also, in the data set with Hepatitis C virus [3], the negative-log EC50 (pEC50) was 4.42.

Compound `CN1CCN(c2cc3c(cc2F)c(=O)c(NC(=O)NCc2ccccc2)cn3Cc2ccccc2)CC1` showed a negative-log IC50 (pIC50) in data set [1] of 4.59. In addition, the GI50 result in data set [2] (huh-7) is listed as “Not Active”. Also, the EC50 entry with Hepatitis C virus [3] is recorded as “Not Active”.

`COc1cc2c(=O)c(C(=O)c3ccc(C)cc3)cn(Cc3ccc(S(C)(=O)=O)cc3)c2cc1OC` showed a pIC50 in data set [1] of 6.30. For the same compound, in data set [2] (HuH7 cells, read-out: GI50), the GI50 is greater than 50 µM. Moreover, the negative logarithm of the EC50 (pEC50) in the data set on Hepatitis C virus [3] is 4.60.

On to `COc1cc2c(=O)c(C(=O)OCc3ccccc3C)cn(Cc3ccc(C(F)(F)F)cc3F)c2cc1OC`, for which the pIC50 in data set [1] was 7.82. In addition, in data set [2] (HuH7 cells, read-out: GI50), the concentration for 50% growth inhibition (GI50) was found to be 31 µM. Besides, the pEC50 in the data set on Hepatitis C virus [3] is 6.15.

The compound `COc1cc2c(=O)c(C(=O)c3ccc(C)cc3)cn(Cc3ccc(C(F)(F)F)cc3F)c2cc1OC` had a pIC50 in data set [1] of 6.39. Moreover, the concentration for 50% growth inhibition (GI50) in data set [2] (HuH7 cells, read-out: GI50) is greater than 25 µM. In the data set with Hepatitis C virus [3], the pEC50 was less than 4.92.

For `O=C(OCc1ccc(Cl)cc1)c1cn(Cc2ccc(Cl)cc2)c2cc(N3CCNCC3)c(F)cc2c1=O`, the negative-log EC50 (pEC50) was 6.39 in the data set on Hepatitis C virus [6] and 6.92 in the data set on Hepatitis C virus [3]. Also, in data set [1], the pIC50 was 8.00. Further, the 50% growth inhibitory concentration (GI50) in data set [2] (HuH7 cells, read-out: GI50) was 1.1 µM.
